According to ChEMBL document CHEMBL4715731, “Synthesis, antiarrhythmic activity, and toxicological evaluation of mexiletine analogues” (Eur J Med Chem, 2016):

What was measured:
[1] = test system: Left cardiac atrium; assay: Antiarrhythmic activity in 50 Hz sinusoidal alternating current-induced guinea pig left atrium arrhythmias model assessed as increase in threshold of ac-arrhythmia at 1 x 10^-5 M measured for every 30 mins relative to control; assay type: functional, Cavia porcellus; details: dose 1 10^-5M, 0.5 h, at 10 µM
Procedure, shortened: (§1)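 Guinea pig left atria mounted between platinum field electrodes in modified Krebs-Henseleit (pH 7.4, 95% O2–5% CO2, 35 °C), isometric force recorded. 50 Hz sinusoidal AC of rising strength applied; current intensity (mA/cm²) producing extra beats taken as ac-arrhythmia threshold. Stabilized 60 min, then compounds added cumulatively every 30 min.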

[2] = test system: Left cardiac atrium; assay: Antiarrhythmic activity in 50 Hz sinusoidal alternating current-induced guinea pig left atrium arrhythmias model assessed as increase in threshold of ac-arrhythmia measured for every 30 mins relative to control; assay type: functional, tissue-based; details: Cavia porcellus, 0.5 h
[3] = test system: Left cardiac atrium; assay: Negative inotropic activity in guinea pig left atrium assessed as decrease in 1 Hz driven developed tension at 1 x 10^-7 M relative to control; assay type: ADME, tissue-based, Cavia porcellus; parameters: scale not given: the % may be the effect or the level left; details: 0.1 µM, dose 1 10^-7M
Procedure, shortened: (§2)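 Guinea pig left atria paced at 1 Hz (rectangular pulses 0.6–0.8 ms, […]) in PSS, pH 7.4, 35 °C, 95% O2–5% CO2. Isometric developed tension recorded. Cumulative concentrations 0.01–100 μM in PSS, each added after steady state. Change expressed as percent of control (n = 5–6).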

[4] = test system: Left cardiac atrium; assay: Negative inotropic activity in guinea pig left atrium assessed as decrease in 1 Hz driven developed tension; assay type: tissue-based; details: Cavia porcellus
[5] = test system: Right cardiac atrium; assay: Negative inotropic activity in guinea pig spontaneously beating right atrium assessed as decrease in developed tension at 5 x 10^-6 M relative to control; assay type: ADME, tissue-based, Cavia porcellus; parameters: scale not given: the % may be the effect or the level left; details: 5 µM, dose 5 10^-6M
Procedure, shortened: (§3)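 Spontaneously beating guinea pig right atria in PSS, pH 7.4, 35 °C, gassed with 95% O2–5% CO2. Isometric recording of rate and developed force. Compounds added cumulatively, 0.01–100 μM, each after steady state. Percent change from control; rate data n = 7–8. EC50 by probit analysis.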

[6] = test system: Right cardiac atrium; assay: Negative inotropic activity in guinea pig spontaneously beating right atrium assessed as decrease in developed tension; assay type: ADME, tissue-based; details: Cavia porcellus
Procedure, shortened: (§4)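 Isometric recording of rate and developed force. Compounds added cumulatively, 0.01–100 μM, each after steady state. Percent change from control; rate data n = 7–8. EC50 by probit analysis.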

[7] = test system: Right cardiac atrium; assay: Negative chronotropic activity in guinea pig spontaneously beating right atrium assessed as decrease in atrial rate at 1 x 10^-5 M relative to control; assay type: ADME, tissue-based, Cavia porcellus; parameters: scale not given: the % may be the effect or the level left; details: 10 µM, dose 1 10^-5M; procedure, shortened: as §4
[8] = test system: Aorta; assay: Inhibition of calcium-induced contraction in K+-depolarized guinea pig aortic strips at 1 x 10^-4 M relative to control; assay type: tissue-based; details: Cavia porcellus, dose 1 10^-4M
Procedure, shortened: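 Helicoidal guinea pig aortic strips at 1 g resting force in PSS at 35 °C, contracted with 80 mM KCl (K+ replacing Na+). At plateau (about 45 min), compounds added cumulatively, 0.1–100 μM.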

[9] = test system: Ileum; assay: Inhibition of calcium-induced contraction in K+-depolarized guinea pig longitudinal smooth muscle at 1 x 10^-5 M relative to control; assay type: tissue-based; details: Cavia porcellus, dose 1 10^-5M
[10] = test system: Ileum; assay: Inhibition of calcium-induced contraction in K+-depolarized guinea pig longitudinal smooth muscle; assay type: tissue-based; details: Cavia porcellus
[11] = Toxicity in mouse assessed as motor coordination impairment by measuring number of falls from rotarod at 25 mg/kg, ip measured after 30 mins by rotarod test; assay type: organism-based; details: in vivo, 0.5 h
[12] = Toxicity in mouse assessed as motor coordination impairment by measuring number of falls from rotarod at 25 mg/kg, ip measured after 45 mins by rotarod test; assay type: organism-based; details: in vivo
[13] = Toxicity in mouse assessed as motor coordination impairment by measuring number of falls from rotarod at 25 mg/kg, ip measured after 60 mins by rotarod test; assay type: organism-based; details: in vivo, 1 h
[14] = Toxicity in mouse assessed as motor coordination impairment by measuring number of falls from rotarod at 50 mg/kg, ip measured after 30 mins by rotarod test; assay type: organism-based; details: in vivo, 0.5 h
[15] = Toxicity in mouse assessed as motor coordination impairment by measuring number of falls from rotarod at 50 mg/kg, ip measured after 45 mins by rotarod test; assay type: organism-based; details: in vivo
[16] = Toxicity in mouse assessed as motor coordination impairment by measuring number of falls from rotarod at 50 mg/kg, ip measured after 60 mins by rotarod test; assay type: organism-based; details: in vivo, 1 h
[17] = test system: HepG2; assay: Cytotoxicity against human HepG2 cells at EC50 concentration incubated for 2 hrs by MTT assay; assay type: cell-based; details: hepg2, 2 h
Procedure, shortened: (§5)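 HepG2 cells in DMEM with 10% FBS at 37 °C, 5% CO2, grown to 70% confluence. 10^4 cells/well treated in serum-free medium for 2 h. MTT at 0.5 mg/mL for 2 h, formazan dissolved in DMSO, absorbance read at 570 nm. Viability as percent of control MTT reduction; sextuplicate, repeated twice.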

[18] = test system: HepG2; assay: Cytotoxicity against human HepG2 cells at 10 times of EC50 concentration incubated for 2 hrs by MTT assay; assay type: cell-based; details: hepg2, 2 h; procedure, shortened: as §5
[19] = Binding affinity to P-gp in dog MDCK-MDR1 cells using calcein-AM as substrate after 30 mins by fluorescence analysis; assay type: ADME, cell-based; details: Canis lupus familiaris, MDCK-MDR1, 0.5 h
[20] = test system: Left cardiac atrium; assay: Potency index, ratio of mexiletine EC50 to test compound EC50 for antiarrhythmic activity in guinea pig left atrium model of current induced arrhythmias assessed as increase in threshold of ac-arrhythmia; assay type: functional, Cavia porcellus
[21] = test system: Left cardiac atrium; assay: Potency index, ratio of mexiletine EC50 to test compound EC50 for negative inotropic activity in guinea pig left atrium assessed as decrease in developed tension; assay type: ADME, tissue-based, Cavia porcellus
[22] = test system: Left cardiac atrium; assay: Antiarrhythmic activity in 50 Hz sinusoidal alternating current-induced guinea pig left atrium arrhythmias model assessed as increase in threshold of ac-arrhythmia at 1 x 10^-4 M measured for every 30 mins relative to control; assay type: functional, Cavia porcellus; details: dose 1 10^-4M, 0.5 h, at 100 µM; procedure, shortened: as §1
[23] = test system: Left cardiac atrium; assay: Negative inotropic activity in guinea pig left atrium assessed as decrease in 1 Hz driven developed tension at 1 x 10^-5 M relative to control; assay type: tissue-based, Cavia porcellus; parameters: scale not given: the % may be the effect or the level left; details: 10 µM, dose 1 10^-5M; procedure, shortened: as §2
[24] = test system: Right cardiac atrium; assay: Negative chronotropic activity in guinea pig spontaneously beating right atrium assessed as decrease in atrial rate; assay type: tissue-based; details: Cavia porcellus; procedure, shortened: as §3
[25] = test system: Ileum; assay: Inhibition of calcium-induced contraction in K+-depolarized guinea pig longitudinal smooth muscle at 1 x 10^-4 M relative to control; assay type: tissue-based; details: Cavia porcellus, dose 1 10^-4M
[26] = Binding affinity to P-gp in dog MDCK-MDR1 cells using calcein-AM as substrate at 100 uM after 30 mins by fluorescence analysis; assay type: ADME, cell-based, Canis lupus familiaris; details: mdck-mdr1, 0.5 h
Procedure, shortened: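 MDCK-MDR1 cells, 50,000/well, grown to confluence overnight. Compounds in medium incubated 30 min at 37 °C. Calcein-AM then added at 2.5 μM final for 30 min. Cells washed with ice-cold PBS; fluorescence read at 485/535 nm against untreated basal level.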

[27] = test system: Left cardiac atrium; assay: Negative inotropic activity in guinea pig left atrium assessed as decrease in 1 Hz driven developed tension at 1x 10^-4 M relative to control; assay type: ADME, tissue-based, Cavia porcellus; parameters: scale not given: the % may be the effect or the level left; details: 100 µM, dose 1 10^-4M; procedure, shortened: as §2
[28] = test system: Right cardiac atrium; assay: Negative chronotropic activity in guinea pig spontaneously beating right atrium assessed as decrease in atrial rate at 1 x 10^-4 M relative to control; assay type: ADME, tissue-based, Cavia porcellus; parameters: scale not given: the % may be the effect or the level left; details: 100 µM, dose 1 10^-4M; procedure, shortened: as §3
[29] = test system: Ileum; assay: Inhibition of calcium-induced contraction in K+-depolarized guinea pig longitudinal smooth muscle at 5 x 10^-5 M relative to control; assay type: tissue-based; details: Cavia porcellus, dose 5 10^-5M

EC50 [4] [nM] | Activity [5] [%] | EC50 [6] [nM] | Activity [7] [%] | IC50 [10] [nM] | Activity [23] [%] | EC50 [24] [nM] | Activity [26] | SMILES | Activity [1] [%] | EC50 [2] [nM] | inhibition at 100 µM [8] [%] | Activity [11] | Activity [12] | Activity [13] | Activity [14] | Activity [15] | Activity [16] | Activity [17] | Activity [18] | Activity [22] [%] | other results
12 | 57 | 66 | 24 | 3600 |  |  |  | Cc1cccc(C)c1OCC(N)Cc1ccccc1.Cl (stereo not given) | 169 | 4360 | 33 | 2.9 | 1.9 | 1.2 | 4.4 | 3.5 | 1.3 | Non-Toxic | Non-Toxic |  | Activity [3]: 79%; inhibition at 10 µM [9]: 73%; EC50 [19]: 8400 nM; Ratio EC50 [20]: 2.7; Ratio EC50 [21]: 4
45 |  |  |  |  | 90 | 14 | Not Active | Cc1cccc(C)c1OCC(C)N.Cl (stereo not given) [MEXILETINE HYDROCHLORIDE] |  | 11600 | 5 | 1.3 | 0.8 |  | 3.8 | 3.5 |  |  |  | 64 | inhibition at 100 µM [25]: 81%
21 |  |  |  | 19600 |  | 13100 | Not Active | Cc1cccc(C)c1OCC(N)C(C)C.Cl (stereo not given) |  | 18400 | 11 | 2.6 | 2.2 | 1.1 | 3 | 2.1 | 1 | Non-Toxic | Non-Toxic | 145 | Activity [27]: 84%; Activity [28]: 55%; inhibition at 100 µM [25]: 88%
42 | 77 | 1020 | 7 | 10700 | 92 |  | Not Active | Cc1cccc(C)c1OCC(N)C(C)(C)C.Cl (stereo not given) | 71 | 2110 | 38 | 2.7 | 1.7 | 0.8 | 3.1 | 1.8 | 1.2 | Non-Toxic | Non-Toxic |  | inhibition at 50 µM [29]: 73%
